Among the data in ChEMBL document CHEMBL5705905, “Pharmacological targeting of kinases MST1 and MST2 augments tissue repair and regeneration” (Sci Transl Med, 2016) are Activity, IC50 and AUC(0-t) values, retold here.

Calls of active or inactive are those of the source. The calls are words filed in the database; no cut-off is given here.

Broadly, the IC50 is the concentration that gives 50% inhibition. What is called AUC(0-t) is exposure summed from dosing to a finite time, without extrapolation to infinity.

Data set [1] has as its target Cyclin-dependent kinase 15 (Homo sapiens) (UniProt Q96Q40). Briefly: Inhibition of PFTAIRE2 (unknown origin) assessed as remaining activity at 1 uM by Kinome scan method relative to control.
The subject of data set [2] is Receptor-type tyrosine-protein kinase FLT3 (Homo sapiens), P36888 [UNDEFINED MUTATION]. Put plainly: Inhibition of FLT3 […]/F691L mutant (unknown origin) assessed as remaining activity at 1 uM by Kinome scan method relative to control.
The target of data set [3] is TGF-beta receptor type-1 (Homo sapiens) (UniProt P36897). Put plainly: Inhibition of TGFBR1 (unknown origin) assessed as remaining activity at 1 uM by Kinome scan method relative to control.
Data set [4] deals with T1, Serine/threonine-protein kinase 4 (Homo sapiens, UniProt Q13043).
T1 sequence (Q13043 whole entry): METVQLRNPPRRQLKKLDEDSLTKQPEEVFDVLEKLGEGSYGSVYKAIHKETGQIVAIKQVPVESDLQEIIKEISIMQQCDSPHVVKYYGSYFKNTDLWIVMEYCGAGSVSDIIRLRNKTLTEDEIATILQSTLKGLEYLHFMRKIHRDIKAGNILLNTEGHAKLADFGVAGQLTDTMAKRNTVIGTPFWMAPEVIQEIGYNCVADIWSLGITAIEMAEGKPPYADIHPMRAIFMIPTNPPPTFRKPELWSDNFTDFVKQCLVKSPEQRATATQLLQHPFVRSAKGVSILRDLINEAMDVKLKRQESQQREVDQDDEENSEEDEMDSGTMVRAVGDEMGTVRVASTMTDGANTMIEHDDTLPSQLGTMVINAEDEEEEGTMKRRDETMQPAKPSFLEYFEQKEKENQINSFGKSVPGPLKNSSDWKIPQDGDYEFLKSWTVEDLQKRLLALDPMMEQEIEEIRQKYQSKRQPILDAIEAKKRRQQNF
Briefly: Inhibition of MST1 (unknown origin) in presence of ATP by enzymatic assay.

Data set [5] has as its target Mitotic checkpoint serine/threonine-protein kinase BUB1 (Homo sapiens) (UniProt O43683). Briefly: Inhibition of BUB1 (unknown origin) assessed as remaining activity at 1 uM by Kinome scan method relative to control. The gist of the method:
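KINOMEscan active-site-dependent competition-binding panel of 468 kinases, compound at 1 μM from a DMSO stock. Result reported as ctrl% = (test signal − positive control signal)/(negative control signal − positive control signal) × 100. The negative control is DMSO (100%) and the positive control is a control compound (0%). Lower ctrl% means tighter binding.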

The target of data set [6] is Mitogen-activated protein kinase 15 (Homo sapiens) (UniProt Q8TD08). Briefly: Inhibition of ERK8 (unknown origin) assessed as remaining activity at 1 uM by Kinome scan method relative to control.
The target in data set [7] is Phosphatidylinositol 4,5-bisphosphate 3-kinase catalytic subunit delta isoform (Homo sapiens) (UniProt O00329). Briefly: Inhibition of PIK3CD (unknown origin) assessed as remaining activity at 1 uM by Kinome scan method relative to control.
Chain of Phosphatidylinositol 4,5-bisphosphate 3-kinase catalytic subunit delta isoform (Homo sapiens) (O00329 whole entry, canonical isoform): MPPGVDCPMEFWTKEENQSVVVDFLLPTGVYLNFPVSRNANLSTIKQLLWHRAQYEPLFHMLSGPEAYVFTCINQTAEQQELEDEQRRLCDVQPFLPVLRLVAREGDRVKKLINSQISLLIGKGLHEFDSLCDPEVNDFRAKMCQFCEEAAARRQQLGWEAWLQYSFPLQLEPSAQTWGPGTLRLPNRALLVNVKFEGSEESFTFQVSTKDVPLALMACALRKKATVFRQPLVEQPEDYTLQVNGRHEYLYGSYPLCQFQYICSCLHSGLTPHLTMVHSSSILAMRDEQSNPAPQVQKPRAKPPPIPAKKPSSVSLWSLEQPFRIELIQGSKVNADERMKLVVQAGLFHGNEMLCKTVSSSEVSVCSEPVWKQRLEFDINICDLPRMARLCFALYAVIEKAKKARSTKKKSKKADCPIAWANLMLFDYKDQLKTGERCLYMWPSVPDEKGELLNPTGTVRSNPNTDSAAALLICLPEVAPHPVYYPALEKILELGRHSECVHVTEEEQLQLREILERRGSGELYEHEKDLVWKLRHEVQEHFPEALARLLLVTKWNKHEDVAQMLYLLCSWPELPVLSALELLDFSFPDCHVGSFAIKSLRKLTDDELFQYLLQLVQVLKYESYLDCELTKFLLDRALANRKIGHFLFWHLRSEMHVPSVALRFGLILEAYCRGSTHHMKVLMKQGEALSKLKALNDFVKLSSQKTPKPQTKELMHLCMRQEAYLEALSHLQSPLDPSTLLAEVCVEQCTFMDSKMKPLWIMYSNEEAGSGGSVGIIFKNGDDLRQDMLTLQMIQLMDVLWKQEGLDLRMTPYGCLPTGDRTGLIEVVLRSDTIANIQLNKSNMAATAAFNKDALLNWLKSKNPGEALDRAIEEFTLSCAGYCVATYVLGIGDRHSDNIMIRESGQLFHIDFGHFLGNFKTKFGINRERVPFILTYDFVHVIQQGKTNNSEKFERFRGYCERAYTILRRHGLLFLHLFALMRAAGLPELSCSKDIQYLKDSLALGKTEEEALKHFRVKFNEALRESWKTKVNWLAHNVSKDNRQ
Data set [8] has as its target Serine/threonine-protein kinase D3 (Homo sapiens) (UniProt O94806). Briefly: Inhibition of PRKD3 (unknown origin) assessed as remaining activity at 1 uM by Kinome scan method relative to control.
For data set [9], the target named is Serine/threonine-protein kinase 32B (Homo sapiens) (UniProt Q9NY57). Briefly: Inhibition of YANK2 (unknown origin) assessed as remaining activity at 1 uM by Kinome scan method relative to control.
Data set [10] addresses Mitogen-activated protein kinase kinase kinase 10 (Homo sapiens) (UniProt Q02779). Put plainly: Inhibition of MLK2 (unknown origin) assessed as remaining activity at 1 uM by Kinome scan method relative to control.
A short description of data set [11]: AUC (0 to t) in male Sprague-Dawley rat at 10 mg/kg, po measured for 24 hrs by LC-MS/MS analysis. The class given is ADME, organism-based. As to conditions: in vivo. The gist of the method: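 Sprague-Dawley rats, single intravenous or oral dose. Parameters (half-life, AUC, bioavailability) reported in a supplementary table.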
In data set [12] the test system is Mus musculus. Put plainly: Protection against APAP induced liver injury in mouse assessed as continual expansion of centrilobular necrotic lesions at 1 mg/kg, ip administered at 1.5 hrs by TUNEL staining. The format is functional, organism-based.
The target of data set [13] is Rhodopsin kinase GRK7 (Homo sapiens) (UniProt Q8WTQ7). Briefly: Inhibition of GRK7 (unknown origin) assessed as remaining activity at 1 uM by Kinome scan method relative to control.
The test system of data set [14] is Epidermal growth factor receptor (Homo sapiens), P00533 [UNDEFINED MUTATION]. Put plainly: Inhibition of EGFR E746-A750del mutant (unknown origin) assessed as remaining activity at 1 uM by Kinome scan method relative to control.
Chain of Epidermal growth factor receptor (Homo sapiens), P00533 [UNDEFINED MUTATION] (P00533 whole entry, looked up, stated change not applied): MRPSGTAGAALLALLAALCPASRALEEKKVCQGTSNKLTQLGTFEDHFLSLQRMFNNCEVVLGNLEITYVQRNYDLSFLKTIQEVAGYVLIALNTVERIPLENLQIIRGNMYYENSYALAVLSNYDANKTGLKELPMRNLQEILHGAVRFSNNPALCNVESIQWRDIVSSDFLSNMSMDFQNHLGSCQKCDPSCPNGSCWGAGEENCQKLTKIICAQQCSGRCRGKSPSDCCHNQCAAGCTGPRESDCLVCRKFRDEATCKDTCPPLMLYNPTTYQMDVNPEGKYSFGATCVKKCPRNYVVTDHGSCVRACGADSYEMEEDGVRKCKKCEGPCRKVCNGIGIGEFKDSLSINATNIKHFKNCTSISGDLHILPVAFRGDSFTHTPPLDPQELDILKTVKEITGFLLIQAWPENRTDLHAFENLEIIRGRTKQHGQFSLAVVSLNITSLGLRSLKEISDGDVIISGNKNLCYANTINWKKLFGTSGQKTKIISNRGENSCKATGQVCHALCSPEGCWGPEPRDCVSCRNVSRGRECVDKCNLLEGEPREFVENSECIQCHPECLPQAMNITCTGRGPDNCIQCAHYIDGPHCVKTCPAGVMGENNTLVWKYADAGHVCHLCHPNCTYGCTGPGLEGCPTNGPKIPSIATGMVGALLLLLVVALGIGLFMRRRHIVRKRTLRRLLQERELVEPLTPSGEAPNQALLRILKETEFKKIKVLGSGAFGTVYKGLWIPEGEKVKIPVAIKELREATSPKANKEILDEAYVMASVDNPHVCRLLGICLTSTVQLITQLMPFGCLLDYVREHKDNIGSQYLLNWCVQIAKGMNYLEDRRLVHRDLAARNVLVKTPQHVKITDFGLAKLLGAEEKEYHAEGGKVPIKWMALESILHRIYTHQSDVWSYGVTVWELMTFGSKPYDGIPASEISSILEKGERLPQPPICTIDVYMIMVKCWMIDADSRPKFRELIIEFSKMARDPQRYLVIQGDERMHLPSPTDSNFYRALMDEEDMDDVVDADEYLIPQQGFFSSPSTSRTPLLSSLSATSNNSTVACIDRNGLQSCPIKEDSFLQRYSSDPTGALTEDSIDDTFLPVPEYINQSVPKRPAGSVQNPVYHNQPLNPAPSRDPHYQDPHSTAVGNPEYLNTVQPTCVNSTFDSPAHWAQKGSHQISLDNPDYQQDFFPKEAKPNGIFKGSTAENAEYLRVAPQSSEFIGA
Data set [15] has as its target Serine/threonine-protein kinase 24 (Homo sapiens, UniProt Q9Y6E0). Briefly: Inhibition of MST3 (unknown origin) assessed as remaining activity at 1 uM by Kinome scan method relative to control.
Data set [16] concerns the target 3-phosphoinositide-dependent protein kinase 1 (Homo sapiens) (UniProt O15530). Put plainly: Inhibition of PDPK1 (unknown origin) assessed as remaining activity at 1 uM by Kinome scan method relative to control.
In data set [17] the test system is Mus musculus. Put plainly: Protection against APAP induced liver injury in mouse assessed as decrease in ALT level at 1 mg/kg, ip administered at 2.5 hrs in the presence of NAC. The format is functional, organism-based. As to conditions: Serum.
Data set [18] addresses Calcium/calmodulin-dependent protein kinase type II subunit beta (Homo sapiens) (UniProt Q13554). Put plainly: Inhibition of CAMK2B (unknown origin) assessed as remaining activity at 1 uM by Kinome scan method relative to control. The gist of the method:
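Active-site-dependent competition-binding profiling (KINOMEscan) at 1 μM against a 468-kinase panel; compound supplied from a 10 mM DMSO stock. Read-out is ctrl% = (test signal − positive control signal)/(negative control signal − positive control signal) × 100. DMSO is the negative control (100%) and a control compound the positive control (0%). Lower ctrl% means tighter binding.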

Data set [19] concerns the target Serine/threonine-protein kinase MRCK alpha (Homo sapiens) (UniProt Q5VT25). Put plainly: Inhibition of MRCKA (unknown origin) assessed as remaining activity at 1 uM by Kinome scan method relative to control.
Data set [20] deals with Serine/threonine-protein kinase mTOR (Homo sapiens) (UniProt P42345). Briefly: Inhibition of MTOR (unknown origin) assessed as remaining activity at 1 uM by Kinome scan method relative to control.
Data set [21] addresses Serine/threonine-protein kinase LATS2 (Homo sapiens) (UniProt Q9NRM7). Put plainly: Inhibition of LATS2 (unknown origin) assessed as remaining activity at 1 uM by Kinome scan method relative to control.

Chain of Calcium/calmodulin-dependent protein kinase type II subunit beta (Homo sapiens) (Q13554 whole entry): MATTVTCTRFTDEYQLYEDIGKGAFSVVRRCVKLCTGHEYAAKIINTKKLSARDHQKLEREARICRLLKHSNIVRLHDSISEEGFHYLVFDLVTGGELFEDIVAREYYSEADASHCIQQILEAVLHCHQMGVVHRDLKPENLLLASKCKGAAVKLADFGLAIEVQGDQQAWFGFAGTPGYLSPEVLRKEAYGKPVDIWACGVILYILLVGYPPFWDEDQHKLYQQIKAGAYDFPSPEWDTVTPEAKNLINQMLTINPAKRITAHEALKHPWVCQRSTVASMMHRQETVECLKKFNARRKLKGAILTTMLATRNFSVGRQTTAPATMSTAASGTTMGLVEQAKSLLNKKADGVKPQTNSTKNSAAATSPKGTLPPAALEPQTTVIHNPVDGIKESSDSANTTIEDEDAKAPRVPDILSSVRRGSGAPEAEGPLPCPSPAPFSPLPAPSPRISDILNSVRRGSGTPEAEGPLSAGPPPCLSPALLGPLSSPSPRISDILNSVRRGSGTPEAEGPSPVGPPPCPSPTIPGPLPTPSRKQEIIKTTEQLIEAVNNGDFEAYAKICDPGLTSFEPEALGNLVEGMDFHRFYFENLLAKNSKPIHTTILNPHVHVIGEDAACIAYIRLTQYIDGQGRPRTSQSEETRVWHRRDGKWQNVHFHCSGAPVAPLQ
Chain of Serine/threonine-protein kinase MRCK alpha (Homo sapiens) (Q5VT25 whole entry): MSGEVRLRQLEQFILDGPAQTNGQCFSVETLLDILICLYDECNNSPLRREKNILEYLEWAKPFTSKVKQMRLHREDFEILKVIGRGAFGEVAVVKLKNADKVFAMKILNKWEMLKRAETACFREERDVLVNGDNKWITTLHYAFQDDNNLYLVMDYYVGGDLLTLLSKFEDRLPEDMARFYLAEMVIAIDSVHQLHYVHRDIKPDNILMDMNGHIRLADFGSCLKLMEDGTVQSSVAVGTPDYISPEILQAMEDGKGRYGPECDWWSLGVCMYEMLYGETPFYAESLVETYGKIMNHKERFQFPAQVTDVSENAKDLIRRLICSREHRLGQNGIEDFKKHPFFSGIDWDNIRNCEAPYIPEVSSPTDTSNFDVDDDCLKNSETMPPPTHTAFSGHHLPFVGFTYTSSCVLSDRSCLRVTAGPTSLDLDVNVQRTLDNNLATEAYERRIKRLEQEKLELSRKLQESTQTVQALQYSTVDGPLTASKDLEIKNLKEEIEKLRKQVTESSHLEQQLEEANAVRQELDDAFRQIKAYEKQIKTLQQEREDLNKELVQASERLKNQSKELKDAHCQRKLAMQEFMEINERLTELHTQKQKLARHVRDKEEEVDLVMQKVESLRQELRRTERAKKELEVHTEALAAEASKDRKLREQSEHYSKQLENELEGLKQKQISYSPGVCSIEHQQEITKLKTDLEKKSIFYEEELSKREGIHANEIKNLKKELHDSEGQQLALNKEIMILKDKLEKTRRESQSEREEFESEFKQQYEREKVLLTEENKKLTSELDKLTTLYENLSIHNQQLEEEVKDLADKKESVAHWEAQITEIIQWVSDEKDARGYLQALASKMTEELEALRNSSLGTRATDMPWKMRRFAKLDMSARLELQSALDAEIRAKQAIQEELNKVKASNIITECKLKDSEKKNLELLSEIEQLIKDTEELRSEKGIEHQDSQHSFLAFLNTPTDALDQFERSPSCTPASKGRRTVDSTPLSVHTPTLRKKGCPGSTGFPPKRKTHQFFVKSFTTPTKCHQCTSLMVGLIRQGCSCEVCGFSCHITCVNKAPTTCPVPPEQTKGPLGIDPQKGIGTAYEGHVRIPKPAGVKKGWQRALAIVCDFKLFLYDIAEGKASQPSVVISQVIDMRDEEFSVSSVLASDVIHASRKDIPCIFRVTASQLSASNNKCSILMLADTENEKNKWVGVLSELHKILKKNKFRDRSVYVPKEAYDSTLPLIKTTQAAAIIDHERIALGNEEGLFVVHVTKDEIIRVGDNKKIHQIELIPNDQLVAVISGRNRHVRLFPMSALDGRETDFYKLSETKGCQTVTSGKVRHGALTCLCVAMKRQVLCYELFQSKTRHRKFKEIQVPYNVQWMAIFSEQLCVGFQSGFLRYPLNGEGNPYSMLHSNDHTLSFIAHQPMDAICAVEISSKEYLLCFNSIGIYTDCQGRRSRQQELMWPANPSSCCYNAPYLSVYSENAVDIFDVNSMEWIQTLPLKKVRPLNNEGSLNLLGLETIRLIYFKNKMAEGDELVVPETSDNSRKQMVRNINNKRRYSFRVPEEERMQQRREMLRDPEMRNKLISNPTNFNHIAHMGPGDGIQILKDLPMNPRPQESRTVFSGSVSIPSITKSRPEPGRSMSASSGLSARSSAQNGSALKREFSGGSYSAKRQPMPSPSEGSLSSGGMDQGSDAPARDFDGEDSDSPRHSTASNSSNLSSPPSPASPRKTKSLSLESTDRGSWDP
Chain of Cyclin-dependent kinase 15 (Homo sapiens) (Q96Q40 whole entry): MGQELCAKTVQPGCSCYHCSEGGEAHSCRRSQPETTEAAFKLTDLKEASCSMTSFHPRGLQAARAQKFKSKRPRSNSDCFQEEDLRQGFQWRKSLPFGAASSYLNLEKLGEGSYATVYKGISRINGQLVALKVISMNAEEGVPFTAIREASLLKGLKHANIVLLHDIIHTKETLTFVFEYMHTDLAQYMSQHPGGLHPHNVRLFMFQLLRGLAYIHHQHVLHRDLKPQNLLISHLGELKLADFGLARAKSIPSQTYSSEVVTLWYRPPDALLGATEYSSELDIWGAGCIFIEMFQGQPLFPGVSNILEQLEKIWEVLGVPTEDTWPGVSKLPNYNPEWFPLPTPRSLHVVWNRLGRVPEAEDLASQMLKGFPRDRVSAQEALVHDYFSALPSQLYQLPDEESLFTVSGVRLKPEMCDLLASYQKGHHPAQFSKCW

As to `CN1C(=O)c2sccc2N(C)c2nc(Nc3ccc(S(N)(=O)=O)cc3)ncc21`, the Activity in data set [1] is 99%; in data set [2], 26%; in [3], 92%; in [5], 95%; in data set [6], 79%; in data set [7], 47%. The Activity in data set [8] worked out at 65%; in [9], 100%; in data set [10], 77%; in [13] it was 74%; in data set [14], 82%; in [15] it was 0.9%. The Activity in data set [16] worked out at 100%; in [18], 73%; in data set [19], 76%; in [20], 84%; in [21], 100%. For the same molecule, the IC50 in data set [4] is 9.8 nM. In [11], this molecule showed an AUC(0-t) at 24 h of 0.993 µg·h/mL. Moreover, the outcome in [12] and in data set [17] was Active.
